# Screening results (PubChem BioAssay)
# Scp-1 inhibitor: Scp-1 (human) phosphatase inhibition. Recombinant Scp1, phosphopeptide, malachite green phosphate absorbance. inhibition, % at 20 µM. 340,000 tested, 0.88% active;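 active means inhibition above about 50% at 20 µM, limit read from the data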;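 further: plate controls were DMSO wells with enzyme for no effect and wells lacking enzyme for full effect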
#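 Test system: SCP-1 catalytic domain; Buffer or medium: Acidic Tris acetate buffer with magnesium and detergent; Also added: Phosphorylated 17-residue peptide substrate; Compound: single 20 µM dose, 1% DMSO; Schedule: enzyme reaction 45 min at room temperature, colour 5 min, stabilisation 30 min; Signal: Phosphate-binding colour reagent, absorbance read at 630 nm.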
# STEP inh: inhibitors of human striatal-enriched phosphatase STEP. P54829. recombinant STEP, OMFP fluorogenic substrate, fluorescence. inhibition, % at 20 µM. 360,000 tested, 0.25% active. AID 588621;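 active means inhibition at 20 µM, scaled per plate between control wells, above about 37%, limit read from the data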;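 further: 0% = DMSO with enzyme and substrate and 100% = substrate only without enzyme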
#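 Material: STEP (striatal-enriched tyrosine phosphatase) enzyme, cell-free; Compound dosing: 20 µM single dose in 1% DMSO; Technique: fluorescence read at 480 nm ex / 540 nm em; Times: reaction 20 min, ambient temperature; Medium: 50 mM Bis-Tris pH 6.0 with 2.5 mM DTT and 0.005% Tween 20; Also added: OMFP at 25 µM.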
# SUMO1 PPI mod: modulators of human SUMO1-mediated protein-protein interactions; SUMO1 binding to a labelled peptide, TR-FRET, 1 h; 360,000 tested, 0.33% active; P63165; inhibition, % at 20 µM; AID 602429; in the data active means inhibition above about 37%
# LMPTP block: LMPTP (human) inhibition | inhibition, % at 20 µM | AID 651560 | recombinant LMPTP-A, OMFP fluorogenic substrate, fluorescence intensity | 360,000 tested, 0.22% active | P24666;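 active means compounds that cut the enzyme signal by at least half of the control window in the single-dose screen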;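 further: plate controls were DMSO wells with enzyme plus substrate for no effect and substrate without enzyme for full effect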
#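 Test system – LMPTP-A phosphatase enzyme · Quantity – 0.625 nM LMPTP-A final · Reagent – OMFP substrate, 400 µM final · Dosing – one test concentration per compound, 20 µM, with 3% DMSO overall · Timing – 50 min enzyme reaction at room temperature, protected from light · Detection – fluorescence intensity · Controls – substrate-only low control, DMSO enzyme-plus-substrate high control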
# FAS TE block: FAS thioesterase (human) inhibition. recombinant FAS-TE, OMFH fluorogenic substrate, fluorescence endpoint. P49327. inhibition, % at 15 µM. 360,000 tested, 0.67% active;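 active means compounds whose normalised, plate-corrected inhibition of enzyme fluorescence in the single-dose primary screen is 50% or more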;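 further: 0% = DMSO with enzyme and 100% = substrate without enzyme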
# FAS-TE inh conf: FAS thioesterase (human) inhibition, confirmation; recombinant FAS-TE, OMFH fluorogenic substrate, fluorescence; inhibition, % at 15 µM; 2,300 tested, 45% active; shares compounds with FAS TE block;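 active means compounds inhibiting the enzyme by at least 50% at 15 µM in any one of the replicates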;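 further: 0% = enzyme with DMSO only and 100% = wells lacking enzyme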
# * marks the source's active call; other numbers are inactive results; nt = no result given. Hits are enriched below; roughly 1.9% of the tested compounds scored in any of these assays.
SMILES,Scp-1 inhibitor,STEP inh,SUMO1 PPI mod,LMPTP block,FAS TE block,FAS-TE inh conf
O=C(CSc1nnc2c(n1)[nH]c1ccc(F)cc12)NC1CC1,-1,0,-10,0,-3,nt
CC(C)(C)OC(=O)Nc1ccccc1-n1nnnc1C(C(=O)c1ccc(F)cc1)N1CCN(c2ccccn2)CC1 (configuration not stated),nt,nt,-10,-1,nt,nt
C[C@@]12C(=O)Nc3ccc(Br)cc3C(=O)N1[C@H]1c3ccccc3OC[C@@H]1[C@@H]2c1ccccc1,-14,1,-18,2,88*,17
C[n+]1c(-c2ccccc2)cc2c(=Cc3ccc([N+](=O)[O-])cc3)c3ccccc3n21,22,1,-24,13,25,nt
CCCC(=O)Nc1cc(=O)n(C)c(=O)n1C,-6,3,3,0,-5,nt
CCOC(=O)c1sc(NC(=O)OC)c(C(=O)OC)c1C,-6,1,7,-1,2,nt
CNc1cc(=O)n(C)c(=O)n1-c1ccccc1,-2,0,3,-1,-4,nt
COc1ccc2c(c1)[C@H]1[C@H](CO2)[C@H](c2ccccc2)[C@]2(C)C(=O)Nc3ccc(Cl)cc3C(=O)N12,-19,2,0,1,86*,39
Cc1ccc2nc(NC(=O)C3CCN(S(=O)(=O)c4cccs4)CC3)sc2c1,-2,0,3,2,68*,30
O=C(NCCCc1ccccc1)c1cc([N+](=O)[O-])ccc1Cl,-2,0,-22,-1,84*,90*
Cc1c(Cl)c([N+](=O)[O-])nn1CCCC(=O)N(Cc1ccccc1)Cc1ccccc1,-9,-1,-10,5,63*,61*
Cc1csc2nc3cc(C(N)=O)ccc3c(=O)n12,-8,-3,-6,-1,-16,nt
COc1cc(OC)cc(C2=Cc3ccccc3C(CC(=O)c3ccco3)N2c2ccc(-c3ccc(C(N)=O)cc3)cc2)c1 (configuration not stated),nt,nt,-4,1,18,nt
O=C(Nc1nnc(-c2ccccc2)o1)c1ccc(Cl)cc1,-4,2,4,0,-4,nt
O=C(NC(=S)Nc1ccc2c(c1)OCCO2)c1cccc2ccccc12,-14,-4,0,2,56*,24
COc1cccc(CC(=O)OCC(=O)N(C)CC(=O)Nc2ccc(F)cc2)c1,4,-1,-3,-1,-5,nt
COC(=O)c1ccccc1NC(=S)N(Cc1ccc2c(c1)OCO2)Cc1cc2ccc(C)cc2[nH]c1=O,-10,0,1,0,79*,29
Cc1ccc(NC(=S)NCc2ccccc2)cc1[N+](=O)[O-],-10,-2,-15,1,64*,38
COc1ccc([N+](=O)[O-])cc1NC(=O)C(C)OC(=O)/C=C/c1ccco1 (configuration not stated),7,4,-16,3,62*,59*
CCCCN(C=O)c1c(CC)nc2c(OCc3ccc(C(F)(F)F)cc3)cccn12,nt,2,-3,2,29,nt
Cc1csc(NC(=O)CSc2nc3[nH]c(=O)cc(O)c3s2)n1,2,-2,-27,2,3,nt
Cc1c(CC(=O)O)c(=O)oc2c(C)c(OCc3nn[nH]n3)ccc12,11,4,4,-2,-5,nt
Cc1ccccc1C(=O)NC1CCN(CC(=O)NCc2ccccc2)CC1,1,-2,-7,-1,-7,nt
CCCC(=O)OCCNc1cc(Sc2nccn2C)c2nonc2c1[N+](=O)[O-],-5,4,-18,0,62*,62*
CN1CCN(c2ccccc2NC(=O)c2sc3ccccc3c2Cl)CC1,1,1,0,0,12,nt
SMILES,Scp-1 inhibitor,STEP inh,SUMO1 PPI mod,LMPTP block,FAS TE block,FAS-TE inh conf
O=C1CC(c2ccccc2)CC2=C1C1(CCCC1)N=C(Nc1nc3ccccc3o1)N2 (configuration not stated),nt,0,-43,0,69*,10
COC(=O)c1c(N)[nH]c(C(=O)c2ccccc2)c1-c1ccccc1Br,nt,nt,-1,0,8,nt
Cc1ccc(-c2c(C(=O)N(C)Cc3ccccc3)oc(=O)c3ccccc23)cc1,-9,-2,2,3,54*,51*
CCc1nc2c(OCc3ccc(C(F)(F)F)cc3)cccn2c1N(C=O)Cc1ccc(OC)cc1,nt,-1,7,3,57*,52*
C=CCNC(=O)c1ccc2c(c1)N(CC)C(=O)c1ccccc1S2,-5,-5,1,-2,-1,nt
N#Cc1c(C(F)(F)F)cc(-c2cccs2)nc1SC(C(=O)O)c1ccccc1 (configuration not stated),-11,0,-3,-1,75*,82*
CCN1C(=O)[C@H]2[C@@H](c3ccc(-c4ccc(C(C)=O)cc4)c(OC)c3)N[C@@](Cc3ccccc3)(C(=O)OC)[C@H]2C1=O,-6,0,-7,3,65*,37
CC[C@@]12C(=O)N(c3cccc(Br)c3)C(=O)N1[C@H](c1ccc(OC)cc1)[C@@H]1C(=O)N(C(C)(C)C)C(=O)[C@@H]12,-14,0,1,0,14,nt
COc1ccc(N2CCN(C(=S)Nc3ccccc3OC)CC2)cc1,-8,2,0,-2,-1,nt
O=C(Cc1cccc(C(F)(F)F)c1)OCN1C(=O)c2ccccc2C1=O,-10,4,-1,2,51*,46*
c1cnc2ccc3c(c2c1)COCO3,7,-1,2,16,-5,nt
Cn1c(=O)c2cc3c(nc2n(C)c1=O)CC(c1ccccc1)CC3=O (configuration not stated),-18,-1,0,-1,60*,51*
CC(Cc1ccccc1)=NNS(=O)(=O)c1ccc([N+](=O)[O-])cc1,-12,-2,-26,-2,60*,66*
Cc1ccc(O)c(NC(=O)c2cc([N+](=O)[O-])ccc2Cl)c1,-6,-2,-17,0,54*,60*
Cc1ccc(S(=O)(=O)N(C(=O)c2ccco2)c2cc3sc(=O)oc3c3ccccc23)cc1,-9,-4,3,2,53*,32
O=C1CCN(Cl)C(=O)N1Cl,nt,nt,-3,-1,-3,nt
